Experiment [1] has as its target c-Jun N-terminal kinase, JNK (Homo sapiens) (UniProt P45983+P53779+P45984). Kind of experiment: Induction of JNK phosphorylation in human A375 cells at 4 ug/mL incubated for 18 hrs by Western blotting method. The format is cell-based. The conditions noted are these: A-375. The gist of the method:
(§1)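 A375 cells pretreated 6 h with compound at 4 µg/ml, given 0 or 8 Gy X-ray, then incubated 12 h more. Lysed in RIPA buffer, pH 7.4, with protease and phosphatase inhibitors; 50 µg protein run on SDS-PAGE and blotted to nitrocellulose. Blocked in 5% milk; primary antibodies 1:1000, 10 h at 4 °C; HRP secondary 1:2000.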
A general note: A western blot detects proteins with antibodies after separation by electrophoresis.

Experiment [2] deals with A-375. Kind of experiment: Induction of apoptosis in human A375 cells assessed as caspase 9 activation at 2 ug/mL incubated for 18 hrs by fluorometric assay. The format is functional, cell-based. The method, boiled down:
(§2)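 Cells seeded at 1 × 10⁶ per 10 cm dish and treated with 2 µg/ml alone or with 8 Gy X-ray for 18 h total. RIPA lysates clarified by spinning at 12,000 rpm for 5 min; 80 µg protein given Ac-DEVD-AMC (caspase-3), Ac-IETD-AMC (caspase-8) or Ac-LEHD-AMC (caspase-9). Incubated 2 h at 37 °C in the dark; fluorescence at 380/440 nm.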

The subject of experiment [3] is A-375. Kind of experiment: Induction of apoptosis in human A375 cells assessed as PARP cleavage at 2 ug/mL incubated for 6 hrs followed by irradiation with 8 Gy X-ray at 37 degC for 12 hrs by Western blotting method. The format is functional, cell-based. The gist of the method: (§3)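 A375 cells treated with 2 µg/ml alone or with 8 Gy X-ray (6 h pretreatment, then 12 h; 18 h total). RIPA lysates (50 µg protein) run on SDS-PAGE and immunoblotted for caspases and PARP cleavage. Reprobed for β-actin as loading control.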

Experiment [4] addresses Thioredoxin reductase (Homo sapiens) (UniProt Q16881+Q9NNW7+Q86VQ6). Kind of experiment: Inhibition of TrxR antioxidant enzyme activity in human A375 cells at 2 ug/mL incubated for 6 hrs followed by irradiation with 8 Gy X-ray at 37 degC for 12 hrs by insulin reduction assay. The format is cell-based. The conditions noted are these: A-375.
In experiment [5] the test system is A-375. Kind of experiment: Induction of apoptosis in human A375 cells assessed as caspase 3 activation at 2 ug/mL incubated for 6 hrs followed by irradiation with 8 Gy X-ray at 37 degC for 12 hrs by Western blotting method. The format is functional, cell-based. The gist of the method:
as §3

Experiment [6] relates to A-375. Kind of experiment: Induction of apoptosis in human A375 cells assessed as caspase 9 activation at 2 ug/mL incubated for 18 hrs by Western blotting method. The format is functional, cell-based. The gist of the method:
as §3

In experiment [7] the test system is A-375. Kind of experiment: Induction of apoptosis in human A375 cells assessed as caspase 9 activation at 2 ug/mL incubated for 6 hrs followed by irradiation with 8 Gy X-ray at 37 degC for 12 hrs by fluorometric assay. The format is functional, cell-based. The gist of the method:
as §2

Experiment [8] has as its system A-375. The experiment is described as follows: Induction of cell cycle arrest in human A375 cells assessed as accumulation at G1/G0 phase at 4 ug/mL incubated for 6 hrs followed by irradiation with 8 Gy X-ray at 37 degC for 12 hrs by propidium iodide staining based flow cytometry (reference value: 44.9%). The format is functional. The gist of the method:
(§4)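 A375 cells treated at 10 or 4 µg/ml for 6 h, given 0 or 8 Gy X-ray, then 12 h more. Trypsinized, washed in PBS, fixed overnight in ice-cold 75% ethanol at −20 °C. Stained with propidium iodide, 30 min at 37 °C in the dark; DNA content and sub-G1 population read by flow cytometry.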
For orientation: In flow cytometry, cells or beads pass a laser one at a time.

For the next experiment, the species on record is Homo sapiens. Kind of experiment: Binding affinity to PMB-AGUVGAGLIK TrxR model peptide (unknown origin) at peptide to compound molar ratio of 1:1 at 37 degC for 18 hrs by MALDI-TOF-MS/MS assay. The gist of the method:
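Pre-reduced TrxR model peptide PMB-Ala-Gly-Sec-Val-Gly-Ala-Gly-Leu-Ile-Lys incubated with compound at 1:1 molar ratio, 37 °C, 18 h; adducts examined by MALDI-TOF MS, looking for compound-derived mass shifts and fragment peaks.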

Experiment [9] has as its system A-375. Kind of experiment: Increase in Bax expression in human A375 cells at 4 ug/mL incubated for 18 hrs by Western blotting method. The format is functional, cell-based. The method, boiled down: as §1
The subject of experiment [10] is A-375. The experiment is described as follows: Increase in Bid cleavage in human A375 cells at 4 ug/mL incubated for 18 hrs by Western blotting method. The format is functional, cell-based. The gist of the method: as §1
The subject of experiment [11] is A-375. The experiment is described as follows: Reduction in Bcl-2 expression in human A375 cells at 4 ug/mL incubated for 18 hrs by Western blotting method. The format is functional, cell-based. The method, boiled down:
(§5)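 A375 cells given […] for 6 h, then 0 or 8 Gy X-ray at 1.5 Gy/min and 12 h further culture. Lysis in ice-cold RIPA, pH 7.4, with protease and phosphatase inhibitors; protein by BCA. […] protein per lane on SDS-PAGE, transferred to nitrocellulose. Blocked in 5% milk/TBST. Primary 1:1000, 10 h, 4 °C; HRP secondary 1:2000, 1.5 h.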

The test system of experiment [12] is A-375. The experiment is described as follows: Induction of apoptosis in human A375 cells assessed as caspase 3 activation at 2 ug/mL incubated for 18 hrs by Western blotting method. The format is functional, cell-based. The method, boiled down:
as §3

The test system of experiment [13] is A-375. The experiment is described as follows: Induction of apoptosis in human A375 cells assessed as caspase 8 activation at 2 ug/mL incubated for 18 hrs by Western blotting method. The format is functional, cell-based. The method, boiled down:
as §3

Experiment [14] has as its system A-375. The experiment is described as follows: Induction of apoptosis in human A375 cells assessed as accumulation at subG1 phase at 4 ug/mL incubated for 18 hrs by propidium iodide staining based flow cytometry (reference value: 1.8%). The format is functional. The method, boiled down:
as §4

The subject of experiment [15] is A-375. The experiment is described as follows: Cytotoxicity against human A375 cells pre-treated with 20 uM JNK inhibitor SP600125 for 1 hr followed by 8 ug/mL compound exposure for 18 hrs by MTT assay. The format is functional, cell-based. The gist of the method: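 A375 cells pretreated 1 h with 20 µM SP600125 (JNK) or SB203580 (p38), then exposed to compound at 8 µg/ml for 18 h. Viability by MTT (formazan in DMSO, 570 nm), expressed as % of control.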
A general note: Tetrazolium dyes change colour on reduction, which living cells bring about.

Experiment [16] relates to A-375. Kind of experiment: Induction of apoptosis in human A375 cells assessed as accumulation at subG1 phase at 4 ug/mL incubated for 6 hrs followed by irradiation with 8 Gy X-ray at 37 degC for 12 hrs by propidium iodide staining based flow cytometry (reference value: 2.3%). The format is functional. The method, boiled down: as §4
Experiment [17] deals with A-375. The experiment is described as follows: Induction of ROS generation in human A375 cells at 2 ug/mL incubated for 6 hrs followed by irradiation with 8 Gy X-ray at 37 degC for 12 hrs by DCF and DHE dye based fluorescence assay. The format is functional, cell-based. The gist of the method:
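A375 cells (4 × 10⁴/well) cultured 24 h, then treated 6 h at 8 or 16 µg/ml or at 2 or 4 µg/ml, and given 0 or 8 Gy X-ray. Loaded with H₂DCF or DHE for 30 min at 37 °C in the dark. Fluorescence read at 485/535 nm (DCF) or 480/610 nm (DHE); % of control.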

Experiment [18] has as its target MAP kinase p38 (Homo sapiens) (UniProt O15264+Q15759+Q16539+P53778). The experiment is described as follows: Induction of p38 phosphorylation in human A375 cells at 4 ug/mL incubated for 18 hrs by Western blotting method. The following applies: A-375. The format is cell-based. The gist of the method: as §5
For experiment [19], the system named is A-375. The experiment is described as follows: Induction of cell shrinkage in human A375 cells incubated for 6 hrs followed by irradiation with 8 Gy X-ray at 37 degC for 12 hrs by microscopy. The format is functional, cell-based. The method, boiled down:
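A375 cells in DMEM with 10% FBS, 37 °C, 5% CO2. Pretreated with agent 6 h, then 0 or 8 Gy X-ray from a linear accelerator at 1.5 Gy/min, room temperature. Incubated a further 12 h; morphology imaged.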

The structures appear in SMILES notation. Active and inactive are the calls of the source. The rule behind the calls is not given here.

Turning to `COc1cc(-c2nc3cc(-c4ccc5n[se]nc5c4)ccc3[nH]2)cc(OC)c1OC`, the outcome (in [1]; with A-375 [2]; with A-375 [3]; in the experiment with A-375 [5]; in the experiment with A-375 [6]; in the experiment with A-375 [7]) was Active. Moreover, the outcome in the experiment listed under Homo sapiens, in the experiment on A-375 [9], in the experiment with A-375 [10], in the experiment on A-375 [11], in the experiment on A-375 [12] and in the experiment with A-375 [13] was Active. Also, the result (in the experiment on A-375 [15]; in the experiment on A-375 [17]; in experiment [18]; with A-375 [19]) was Active. For the same compound, the inhibition result in experiment [4] is “Active”. Further, the Activity is given as 47.3% in the experiment with A-375 [8], 36.2% in the experiment on A-375 [14] and 57.1% in the experiment with A-375 [16].

These data come from ChEMBL document CHEMBL3352644, “Selenadiazole derivatives as potent thioredoxin reductase inhibitors that enhance the radiosensitivity of cancer cells” (Eur J Med Chem, 2014).
